Test results published in ChEMBL document CHEMBL4339243, “Molecular Networking Reveals the Chemical Diversity of Selaginellin Derivatives, Natural Phosphodiesterase-4 Inhibitors from Selaginella tamariscina” (J Nat Prod, 2019).

These molecules were tested against T1, 3',5'-cyclic-AMP phosphodiesterase 4D (Homo sapiens, UniProt Q08499) (assay: Inhibition of PDE4D2 (unknown origin) by preincubated for 30 mins before substrate addition and measured after 60 mins by IMAP TR-FRET phosphodiesterase evaluation assay).
T1 sequence (Q08499 whole entry): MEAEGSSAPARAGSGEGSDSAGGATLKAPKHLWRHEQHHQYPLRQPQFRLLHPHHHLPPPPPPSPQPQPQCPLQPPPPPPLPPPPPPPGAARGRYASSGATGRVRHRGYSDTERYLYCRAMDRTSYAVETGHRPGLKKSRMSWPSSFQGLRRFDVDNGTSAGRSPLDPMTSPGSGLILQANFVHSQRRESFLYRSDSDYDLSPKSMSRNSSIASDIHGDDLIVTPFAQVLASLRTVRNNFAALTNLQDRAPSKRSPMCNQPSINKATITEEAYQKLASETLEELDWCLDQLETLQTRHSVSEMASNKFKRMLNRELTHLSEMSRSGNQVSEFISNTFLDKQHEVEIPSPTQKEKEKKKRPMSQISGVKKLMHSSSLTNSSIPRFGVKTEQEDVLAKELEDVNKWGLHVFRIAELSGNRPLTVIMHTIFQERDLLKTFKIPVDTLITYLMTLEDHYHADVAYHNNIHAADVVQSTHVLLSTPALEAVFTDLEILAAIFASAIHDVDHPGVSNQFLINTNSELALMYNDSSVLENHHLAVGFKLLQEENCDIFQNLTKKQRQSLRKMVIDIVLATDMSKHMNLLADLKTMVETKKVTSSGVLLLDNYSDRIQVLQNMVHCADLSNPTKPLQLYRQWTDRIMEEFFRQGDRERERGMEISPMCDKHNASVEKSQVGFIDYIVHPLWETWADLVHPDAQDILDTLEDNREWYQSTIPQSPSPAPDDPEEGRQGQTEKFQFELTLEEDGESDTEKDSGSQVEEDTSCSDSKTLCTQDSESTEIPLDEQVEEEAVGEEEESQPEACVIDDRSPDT
Outline: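 Purchased PDE4D2 at 5.0 pg/μL in IMAP buffer (10 mM Tris pH 7.2, 10 mM MgCl2, 0.05% NaN3, 1 mM DTT, 0.1% phosphate-free BSA). Compound or vehicle preincubated 30 min at RT, then FAM-cAMP added (200 nM final), 60 min at RT. Stopped with IMAP Tb binding reagent, 60 min at RT, fluorescence read. IC50 by four-parameter nonlinear fit, three independent replicates.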

First: COCc1ccc2c(c1C#Cc1ccc(O)cc1)C(c1ccc(OC)cc1)(c1ccc(OC)cc1)c1cc(O)ccc1-2
Second: COc1ccc(C2(c3ccc(OC)cc3)c3cc(O)ccc3-c3ccc(CO)c(C#Cc4ccc(O)cc4)c32)cc1
The IC50 of the first is 1.9-fold lower: 2.8 µM for the first, 5.4 µM for the second.

COc1ccc([C@@]2(c3ccc(O)cc3)c3cc(O)ccc3-c3ccc(CO)c(C#Cc4ccc(O)cc4)c32)cc1 and COCc1ccc2c(c1C#Cc1ccc(O)cc1)[C@](c1ccc(O)cc1)(c1ccc(OC)cc1)c1cc(O)ccc1-2 are within 1.5-fold of each other in IC50: 32.1 µM for the first, 33.8 µM for the second.

Compared with COc1ccc(-c2c3ccc(OC)cc3c3c4c(ccc(-c5ccc(O)cc5)c24)[C@@H](c2ccc(O)cc2)OC3=O)cc1, COc1ccc(-c2c3ccc(OC)cc3c3c4c(ccc(-c5ccc(O)cc5)c24)C(=O)O[C@H]3c2ccc(O)cc2)cc1 is lower in IC50: over 30 µM for the first, 13.7 µM for the second. The second is the more potent here.

COCc1ccc2c(c1C#Cc1ccc(O)cc1)C(c1ccc(O)cc1)(c1ccc(O)cc1)c1cc(O)ccc1-2 and COCc1cc(O)c2c(c1C#Cc1ccc(O)cc1)C(c1ccc(O)cc1)(c1ccc(O)cc1)c1cc(O)ccc1-2 are within 1.5-fold of each other in IC50: 23.2 µM for the first, 29.5 µM for the second.

COc1ccc([C@@]2(c3ccc(O)cc3)c3cc(O)ccc3-c3ccc(C)c(C#Cc4ccc(O)cc4)c32)cc1 and COc1ccc(C2(c3ccc(OC)cc3)c3cc(O)ccc3-c3ccc(C)c(C#Cc4ccc(O)cc4)c32)cc1 are within 1.5-fold of each other in IC50: 19.5 µM for the first, 24.6 µM for the second.

The molecules below were run against T1, 3',5'-cyclic-AMP phosphodiesterase 4D (assay: Inhibition of human PDE4D2 catalytic domain (86 to 413 residues) expressed in Escherichia coli strain BL21 using [3H]cAMP as substrate after 15 mins by liquid scintillation counter analysis).

First: O=C1C=CC(=C(c2ccc(O)cc2)c2c(-c3ccc(O)cc3)ccc(CO)c2C#Cc2ccc(O)cc2)C=C1
Second: OCc1ccc2c(c1C#Cc1ccc(O)cc1)C(c1ccc(O)cc1)(c1ccc(O)cc1)c1cc(O)ccc1-2
The IC50 of the first is 5-fold higher: 1 µM for the first, 0.2 µM for the second.

Compared with COc1ccc(C2(c3ccc(OC)cc3)c3cc(O)ccc3-c3cccc(C#Cc4ccc(O)cc4)c32)cc1, COc1ccc(C2(c3ccc(OC)cc3)c3cc(O)ccc3-c3ccc(C=O)c(C#Cc4ccc(O)cc4)c32)cc1 is 9-fold lower in IC50: 0.09 µM for the first, 0.01 µM for the second. The second is the more potent here.

Molecule Oc1ccc(C#Cc2ccc(O)c3c2C(c2ccc(O)cc2)(c2ccc(O)cc2)c2cc(O)ccc2-3)cc1 has an IC50 of 1.2 µM.
